Reference: ChEMBL document CHEMBL1154664, “From serendipity to rational antituberculosis drug discovery of mefloquine-isoxazole carboxylic acid esters” (J Med Chem, 2009)
pIC50: −log10 of the molar value. ≈ marks a conversion by molar mass, not a printed value.

Tests used:
[1] = system: Mycobacterium tuberculosis; assay: Antitubercular activity against Mycobacterium tuberculosis H37Rv at pH 6.8 by Alamar blue susceptibility assay; assay type: functional
Procedure, shortened: (§1)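 Replicating M. tuberculosis H37Rv cultures; MIC by microplate Alamar Blue assay (MABA) at pH 6.8, run as previously described.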

[2] = system: Mycobacterium tuberculosis; assay: Antitubercular activity against Mycobacterium tuberculosis H37Rv by low oxygen recovery assay; assay type: functional
Procedure, shortened: (§2)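 Nonreplicating M. tuberculosis H37Rv cultures; MIC determined by low oxygen recovery assay (LORA), run as previously described.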

Vero = assay: Cytotoxicity against african green monkey Vero cells after 72 hrs; assay type: cell-based; conditions: Chlorocebus sabaeus
Procedure, shortened: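 VERO green monkey kidney cells exposed to compound for 72 h.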

[3] = Selectivity index, ratio of IC50 for Vero cells to IC50 for Mycobacterium tuberculosis H37Rv by Alamar blue susceptibility assay; assay type: toxicity, cell-based; conditions: monkey, read-out: Ratio IC50
[4] = Selectivity index, ratio of IC50 for Vero cells to IC50 for Mycobacterium tuberculosis H37Rv by low oxygen recovery assay; assay type: toxicity, cell-based; conditions: monkey, read-out: Ratio IC50
[5] = Half life in BALB/c mouse at 400 mg/kg, po; assay type: ADME, organism-based; parameters: dose 400 mg/kg, route oral; conditions: in vivo
Procedure, shortened: (§3)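 Female BALB/c mice (20-22 g), groups of twelve, single oral 400 mg/kg dose as a 20 mg/mL suspension in 0.5% carboxymethyl cellulose. Retro-orbital blood at 0, 15, 30, 45, 90 and 120 min. Plasma obtained by centrifugation, then precipitated with three volumes of acetonitrile containing internal standard. Parent and metabolites quantified by LC-MS-MS using positive electrospray and selected reaction monitoring.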

[6] = Cmax in BALB/c mouse at 400 mg/kg, po; assay type: ADME, organism-based; parameters: dose 400 mg/kg, route oral; conditions: in vivo; procedure, shortened: as §3
[7] = AUC in BALB/c mouse at 400 mg/kg, po; assay type: ADME, organism-based; parameters: dose 400 mg/kg, route oral; conditions: plasma; procedure, shortened: as §3
Mus musculus [8] = assay: Cmax in BALB/c mouse assessed as 2,8-bis(trifluoromethyl)quinol in-4-ol at 400 mg/kg, po; assay type: ADME, organism-based; parameters: dose 400 mg/kg, route oral; conditions: in vivo; procedure, shortened: as §3
Mus musculus [9] = assay: Tmax in BALB/c mouse assessed as 2,8-bis(trifluoromethyl)quinol in-4-ol at 400 mg/kg, po; assay type: ADME, organism-based; parameters: dose 400 mg/kg, route oral; conditions: in vivo; procedure, shortened: as §3
Mus musculus [10] = assay: Plasma concentration in BALB/c mouse assessed as 5-((2,8-bis(trifluoromethyl)qu inolin-4-yloxy)methyl)isoxazole-3-carboxylic acid at 400 mg/kg, po after 3 hrs; assay type: ADME, organism-based; parameters: dose 400 mg/kg, route oral; conditions: in vivo
Mus musculus [11] = assay: Plasma concentration in BALB/c mouse assessed as 5-((2,8-bis(trifluoromethyl)qu inolin-4-yloxy)methyl)isoxazole-3-carboxylic acid at 400 mg/kg, po after 30 mins; assay type: ADME, organism-based; parameters: dose 400 mg/kg, route oral; conditions: in vivo, 0.5 h; procedure, shortened: as §3
Mus musculus [12] = assay: Plasma concentration in BALB/c mouse assessed as 5-((2,8-bis(trifluoromethyl)qu inolin-4-yloxy)methyl)isoxazole-3-carboxylic acid at 400 mg/kg, po after 90 mins; assay type: ADME, organism-based; parameters: dose 400 mg/kg, route oral; conditions: in vivo, 1.5 h; procedure, shortened: as §3
[13] = system: Mycobacterium tuberculosis; assay: Antitubercular activity against replicating Mycobacterium tuberculosis; assay type: functional; procedure, shortened: as §1
[14] = system: Mycobacterium tuberculosis; assay: Antitubercular activity against non replicating Mycobacterium tuberculosis; assay type: functional; procedure, shortened: as §2
[15] = system: Mycobacterium tuberculosis; assay: Antitubercular activity against Mycobacterium tuberculosis infected in macrophages assessed as reduction in colony forming unit; assay type: functional
Mus musculus [16] = assay: Cmax in BALB/c mouse assessed as E-Ethyl 5-[2-(4-quinolinyl)eth enyl]-3-isoxazolecarboxylate at 400 mg/kg, po; assay type: ADME, organism-based; parameters: dose 400 mg/kg, route oral; conditions: in vivo; procedure, shortened: as §3

SMILES	MIC [1] [µM]	MIC [2] [µM]	pIC50 (Vero)	selectivity ratio [3]	selectivity ratio [4]	also measured
OC(c1cc(C(F)(F)F)nc2c(C(F)(F)F)cccc12)C1CCCCN1 (stereo not drawn) [MEFLOQUINE]	13 (≈ 4.92 µg/mL)	7 (≈ 2.65 µg/mL)	4.96	0.9	1.6	
CCOC(=O)c1cc(CCc2cc(C(F)(F)F)nc3c(C(F)(F)F)cccc23)on1	5.7 (≈ 2.46 µg/mL)	12.6 (≈ 5.45 µg/mL)	< 3.89	> 22.5	> 10.2	
CCOC(=O)c1cc(C(Oc2cc(C(F)(F)F)nc3c(C(F)(F)F)cccc23)c2ccccc2)on1 (stereo not drawn)	> 128	> 128	< 3.89			
CCOC(=O)c1cc(CCc2ccnc3ccccc23)on1	2.7 (≈ 0.8 µg/mL)	22.5 (≈ 6.67 µg/mL)	< 3.89	> 47.5	> 5.7	
CCOC(=O)c1cc(/C=C/c2ccnc3ccc(OC)cc23)on1	0.4 (≈ 0.13 µg/mL)	1.1 (≈ 0.357 µg/mL)	< 3.89	> 320	> 116	
CCOC(=O)c1cc(COc2cc(C(F)(F)F)nc3c(C(F)(F)F)cccc23)on1	0.9 (≈ 0.391 µg/mL)	12.2 (≈ 5.3 µg/mL)	< 3.89	> 144	> 10.5	half-life [5]: 1.6 h; Cmax [6]: 1 µM; AUC [7]: 2.2 µM·h; Cmax (Mus musculus [8]): 2710 ng/mL; Tmax (Mus musculus [9]): 0.5 h; Cp (Mus musculus [10]): 100 ng/mL; Cp (Mus musculus [11]): 400 ng/mL; Cp (Mus musculus [12]): 26 ng/mL; MIC [13]: 0.9 µM (≈ 0.391 µg/mL); MIC [14]: 12.2 µM (≈ 5.3 µg/mL); EC90 [15]: 4.1 µM; Cmax (Mus musculus [16]): 30 ng/mL
CCOC(=O)c1cc(/C=C\c2ccnc3ccc(OC)cc23)on1	1.6 (≈ 0.519 µg/mL)	2 (≈ 0.649 µg/mL)	< 3.89	> 80	> 64	
CCOC(=O)c1cc(/C=C/c2ccnc3ccccc23)on1	0.2 (≈ 0.0589 µg/mL)	2.6 (≈ 0.765 µg/mL)	< 3.89	> 640	> 49.2	half-life [5]: 1.9 h; Cmax [6]: 61.7 µM; AUC [7]: 156 µM·h
CCOC(=O)c1cc(/C=C\c2ccnc3ccccc23)on1	0.6 (≈ 0.177 µg/mL)	3 (≈ 0.883 µg/mL)	< 3.89	> 213	> 42.7	
CO[C@H]1/C=C/O[C@@]2(C)Oc3c(C)c(O)c4c(O)c(c(/C=N/N5CCN(C)CC5)c(O)c4c3C2=O)NC(=O)/C(C)=C\C=C\[C@H](C)[C@H](O)[C@@H](C)[C@@H](O)[C@@H](C)[C@H](OC(C)=O)[C@@H]1C [RIFAMPIN]	0.1 (≈ 0.0823 µg/mL)	2 (≈ 1.65 µg/mL)		1220	61	
CCOC(=O)c1cc(-c2cc(C(F)(F)F)nc3c(C(F)(F)F)cccc23)on1	16.5 (≈ 6.67 µg/mL)	48.1 (≈ 19.4 µg/mL)	< 3.89	> 7.8	> 2.7	
CCOC(=O)c1cc(/C=C/c2cc(C(F)(F)F)nc3c(C(F)(F)F)cccc23)on1	2.7 (≈ 1.16 µg/mL)	38.9 (≈ 16.7 µg/mL)	< 3.89	> 47.5	> 3.3	
CCOC(=O)c1cc(C(C)Oc2cc(C(F)(F)F)nc3c(C(F)(F)F)cccc23)on1 (stereo not drawn)	4.2 (≈ 1.88 µg/mL)	20.7 (≈ 9.28 µg/mL)	< 3.89	> 30.5	> 6.2	
O=C(O)c1cc(/C=C/c2ccnc3ccccc23)on1			< 3.89			
CCOC(=O)c1cc(/C=C\c2ccc3ncccc3c2)on1	1.3 (≈ 0.383 µg/mL)	12.4 (≈ 3.65 µg/mL)	< 3.89	> 98.4	> 10.3	
CCOC(=O)c1cc(/C=C/c2ccc3ncccc3c2)on1	0.9 (≈ 0.265 µg/mL)	9.3 (≈ 2.74 µg/mL)	< 3.89	> 142	> 13.8	
CCOC(=O)c1cc(/C=C\c2cc(C(F)(F)F)nc3ccc(C(F)(F)F)cc23)on1			< 3.89			
CCOC(=O)c1cc(C(=O)Nc2cc(C(F)(F)F)nc3c(C(F)(F)F)cccc23)on1	29.5 (≈ 13.2 µg/mL)	> 128	< 3.89	> 4.3		
CCOC(=O)c1cc(C(C)(C)Oc2cc(C(F)(F)F)nc3c(C(F)(F)F)cccc23)on1	6.8 (≈ 3.14 µg/mL)	22.1 (≈ 10.2 µg/mL)	4.64	0.6	1	
CCCCC(Oc1cc(C(F)(F)F)nc2c(C(F)(F)F)cccc12)c1cc(C(=O)OCC)no1 (stereo not drawn)	116 (≈ 56.8 µg/mL)	11.9 (≈ 5.84 µg/mL)	4.37	0.3	3.6	
